Source: ChEMBL document CHEMBL2331340, “Novel antitumor indolizino[6,7-b]indoles with multiple modes of action: DNA cross-linking and topoisomerase I and II inhibition” (J Med Chem, 2013)
pIC50: −log10 of the molar value. Activity calls are given as the source filed them. The rule behind the calls is not given here.

Legend:
[1] = test system: MX1; test: Cytotoxicity against human MX1 cells after 72 hrs by SRB assay; assay type: functional, cell-based; settings: MX1, 72 h
[2] = test system: PC-3; test: Cytotoxicity against human PC3 cells after 72 hrs by Alamar blue assay; assay type: functional, cell-based; settings: PC-3, 72 h
Summary of the method: (§1)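 Cells exposed to compound for 72 h, then Alamar blue added with a further 10−12 h at 37 °C and a spectrophotometric read. IC50 from six or seven concentrations by median-effect analysis; mean ± STDEV, n = 3. CL141T is a line derived from a patient lung tumor passaged as a SCID mouse xenograft.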

[3] = Half life in rat plasma at 1 to 10 ug/mL after 1 to 4 hrs by HPLC analysis; assay type: ADME, cell-free
Summary of the method: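 Rat plasma spiked at 1 and 10 μg/mL and held 1, 2, 3 and 4 h at room temperature. Protein precipitated with acetonitrile containing 10 μg/mL propyl paraben internal standard, centrifuged, filtered. Analysed by reversed-phase C18 HPLC in acetonitrile/10 mM NaH2PO4 pH 4.5 (32:68). Stability given as mean relative error, at least three replicates per concentration.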

[4] = test system: NCI-H460; test: Induction of apoptosis in human H460 cells assessed as increase in cleaved caspase 7 expression at IC50 after 24 to 72 hrs by Western blotting analysis; assay type: functional, cell-based
Summary of the method: (§2)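 H460 cells treated at IC50 for 24 and 72 h. Lysate proteins separated by SDS-PAGE and blotted to nitrocellulose, blocked in 5% milk/PBST. Primary antibodies to caspase-3, caspase-7, PARP (full-length and cleaved) and β-actin applied for 1 h at room temperature or overnight at 4 °C; HRP secondary with ECL detection.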

[5] = test system: NCI-H460; test: Induction of apoptosis in human H460 cells assessed as increase in cleaved caspase 3 expression at IC50 after 24 to 72 hrs by Western blotting analysis; assay type: functional, cell-based; summary of the method: as §2
[6] = test system: NCI-H460; test: Induction of apoptosis in human H460 cells assessed as increase in apoptotic cells at IC50 after 72 hrs by annexin V-FITC/propidium iodide staining-based FACS flow cytometric analysis (reference value: 9.29%); assay type: functional
[7] = test system: NCI-H460; test: Induction of apoptosis in human H460 cells assessed as increase in apoptotic cells at IC50 after 24 hrs by annexin V-FITC/propidium iodide staining-based FACS flow cytometric analysis (reference value: 4.1%); assay type: functional
[8] = Cell cycle arrest in human CL141T cells assessed as accumulation at sub-G1 phase at 0.5 x IC50 to 2 x IC50 after 72 hrs by propidium iodide staining-based FACS flow cytometric analysis; assay type: functional
Summary of the method: (§3)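 CL141T cells treated at 0.5-, 1- and 2-fold IC50 for 24, 48 and 72 h. Cells fixed in ice-cold 70% EtOH, then stained with 4 μg/mL propidium iodide in PBS with 1% Triton X-100 and 0.1 mg/mL RNase A. Phase distribution from flow cytometry DNA histograms; sub-G1 fraction scored as well.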

[9] = Cell cycle arrest in human CL141T cells assessed as accumulation at G2/M phase at 2 x IC50 after 24 hrs by propidium iodide staining-based FACS flow cytometric analysis; assay type: functional; summary of the method: as §3
[10] = Cell cycle arrest in human CL141T cells assessed as accumulation at S phase at 1 x IC50 to 2 x IC50 after 24 hrs by propidium iodide staining-based FACS flow cytometric analysis; assay type: functional; summary of the method: as §3
[11] = test system: Mus musculus; test: Toxicity in nude mouse xenografted with human A549 cells assessed as body weight loss at 25 mg/kg, iv qd administered 4 days measured for 20 days; assay type: organism-based; parameters: dose 25 mg/kg, route intravenous; settings: in vivo, 480 h
[12] = test system: Mus musculus; test: Toxicity in nude mouse xenografted with human HT-29 cells assessed as body weight loss at 25 mg/kg, iv qd administered 4 days measured for 20 days; assay type: organism-based; parameters: dose 25 mg/kg, route intravenous; settings: in vivo, 480 h
[13] = test system: A549; test: Antitumor activity against human A549 cells xenografted in nude mouse assessed as tumor growth inhibition at 25 mg/kg, iv qd administered 4 days measured on day 20 relative to vehicle-treated control; assay type: functional; settings: read-out: TGI
[14] = test system: HT-29; test: Antitumor activity against human HT-29 cells xenografted in nude mouse assessed as tumor growth inhibition at 25 mg/kg, iv qd administered 4 days measured on day 20; assay type: functional, organism-based; parameters: dose 25 mg/kg
[15] = test system: MES-SA; test: Resistance factor, ratio of IC50 for human MES-SA/Dx5 cells to IC50 for human MES-SA cells; assay type: functional
[16] = Resistance factor, ratio of IC50 for human KB-VIN10 cells to IC50 for human KB cells; assay type: functional
[17] = Cytotoxicity against human MES-SA cells after 72 hrs by Presto Blue assay; assay type: functional, cell-based
Summary of the method: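 MES-SA and doxorubicin-resistant MES-SA/dx5 cells exposed for 72 h, then PrestoBlue added for 3 h at 37 °C, absorbance read at 570 and 600 nm. IC50 by median-effect analysis of six or seven concentrations; mean ± STDEV of three to six independent experiments.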

[18] = Cytotoxicity against human HEL299 cells; assay type: cell-based; settings: HEL 299
[19] = test system: HT-29; test: Cytotoxicity against human HT-29 cells after 72 hrs by Alamar blue assay; assay type: functional, cell-based; settings: HT-29, 72 h; summary of the method: as §1
[20] = test system: A549; test: Cytotoxicity against human A549 cells after 72 hrs by Alamar blue assay; assay type: functional, cell-based; settings: A549, 72 h; summary of the method: as §1
[21] = test system: KB; test: Cytotoxicity against human KB cells after 72 hrs by Alamar blue assay
[22] = Cytotoxicity against human KB-VIN10 cells after 72 hrs by Alamar blue assay; settings: KB-VIN10, 72 h

Compound: Cc1c(CO)c(CO)c2n1Cc1c(c3ccccc3n1C)C2
- pIC50 [1]: 6.66
- pIC50 [2]: 6.21
- half-life [3]: 12.4 h
- Activity [4]: Active
- Activity [5]: Active
- Activity [6]: 61.35%
- Activity [7]: 15.09%
- Activity [8]: Active
- Activity [9]: inactive
- Activity [10]: Active
- Activity [11]: Toxic
- Activity [12]: Toxic
- inhibition in vivo at 25 mg/kg [13]: 50%
- TGI [14]: Active
- Ratio IC50 [15]: 0.52
- Ratio IC50 [16]: 0.52
- pIC50 [17]: 6.62
- pIC50 [18]: 5.55
- pIC50 [19]: 5.47
- pIC50 [20]: 5.94
- pIC50 [21]: 5.60
- pIC50 [22]: 5.88
